In data set [1] the test system is MS2 coat protein. Kind of data set: apparent Kd, MS2 coat protein; higher = weaker binding; RNA-MaP array; tryptophan 2.4 mM where present. In a few lines:
(§1)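 Designs on Illumina sequencing-chip clusters, transcribed by stalled E. coli RNA polymerase, were exposed to SNAP-549-labelled MS2 coat protein in doubling steps from 0.7 or 1.5 nM up to 3 µM, without and then with constant ligand. The buffer held 100 mM Tris-HCl pH 7.5, 80 mM KCl, 4 mM MgCl2, BSA, DTT, yeast tRNA and Tween-20. Apparent Kd values are medians of filtered per-cluster binding-curve fits to green signal normalised to red-channel RNA signal and control-cluster median Fmax.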

Data set [2] deals with MS2 coat protein. Nature of the data set: apparent Kd, MS2 coat protein; higher = weaker binding; RNA-MaP array; theophylline 2 mM where present. In a few lines:
as §1

Setting [3] is: designed as: ON switch for tryptophan, no ligand.
[4] abbreviates: ligand present: tryptophan, designed as: ON switch for tryptophan.
The mark [5] stands for this setting: designed as: OFF switch for tryptophan, no ligand.
Setting [6] is: ligand present: tryptophan, designed as: OFF switch for tryptophan.
The mark [7] stands for this setting: designed as: ON switch for theophylline, no ligand.
Where [8] appears, read: ligand present: theophylline, designed as: ON switch for theophylline.
Where [9] appears, read: designed as: OFF switch for theophylline, no ligand.
Where [10] appears, read: ligand present: theophylline, designed as: OFF switch for theophylline.

Here are results for 22 sequences from the EternaBench riboswitch data.

The apparent Kd is a dissociation constant that holds for the conditions of the assay. On to “AUAAUAAUCAUGGGUGAAGGUCCUCGCAAACGAGGACCGGUACGGCCGCCACUCGAACAUGAGGAUCACCCAUGUGUGAGGACCU”, for which the “apparent Kd” value in the data set on MS2 coat protein [1] (setting [3]) stood at 58.8 nM; with MS2 coat protein [1] (setting [4]), 36.9 nM.
For the sequence “AAUUAAACAUCGGCCGCCACUUACUCAUGAGGUAACAACAUGAGGAUCACCCAUGUUUGAGGAUCAAGGACCGGGAUGUAAUUUU”, the “apparent Kd” value in the data set with MS2 coat protein [1] (setting [3]) came out at 29.8 nM; with MS2 coat protein [1] (setting [4]), 22.2 nM.
Take “CACGCACGAUCGGCCGCCACUCAUGUAGCUUACAUGAGGAUCACCCAUGUAUUUUCUUUCUUAUAGAGGACCGGGAUCGUGCGUG”: the “apparent Kd” value in the data set with MS2 coat protein [1] (setting [3]) was 17.6 nM; in the data set with MS2 coat protein [1] (setting [4]) it was 15.3 nM.
On to “GGUUACUCUACGGCCGCCACUGAUAAAUAAUAAACCUGUACAUAAACAUGAGGAUCACCCAUGUACAGGACCGGGUAGUGUAACC”, for which the “apparent Kd” value in the data set with MS2 coat protein [1] (setting [3]) turned out to be 32.8 nM; in the data set with MS2 coat protein [1] (setting [4]), 24.1 nM.
Take “GUUGUAUACUCGGCCGCCACUGAGAGAGUCAUGUAAACAUGAGGAUCACCCAUGUAAUAUAUAUACAGGACCGGGAGUAUGGUAA”: the “apparent Kd” value was 15 nM in the data set with MS2 coat protein [1] (setting [5]) and 12.9 nM with MS2 coat protein [1] (setting [6]).
Consider “GAGUAGAGGACGGCCGCCACUGAACAUGAGGAUCACCCAUGUCGUGAUCCGUUACCUAAAGAAGAUAGGACCGGGUCAUGUACUC”, for which the “apparent Kd” value was found to be 27.3 nM in the data set on MS2 coat protein [1] (setting [5]) and 28.7 nM in the data set on MS2 coat protein [1] (setting [6]).
Consider “AACGCGGUGAUGGUAGCCGGACGCUAGGUACGAGGACCGGUACGGCCGCCACUCGGAGUCCUACGACAUGAGGAUCACCCAUGUA”, for which the “apparent Kd” value in the data set with MS2 coat protein [1] (setting [3]) stood at 127 nM; in the data set with MS2 coat protein [1] (setting [4]), 67.5 nM.
In the case of “AAUUAUCAGUCGGCCGCCACUGACACAUGAGGAUCACCCAUGUAACUUGGGUUAAAUUUAAUAAACAGGACCGGGACAAAGGCUA”, the “apparent Kd” value in the data set with MS2 coat protein [1] (setting [5]) amounted to 186 nM; in the data set on MS2 coat protein [1] (setting [6]), 184 nM.
On to “CUCAUCCACGCGGCCGCCACUAUUUUUAGGUGUGGGUGUGACGUAUUACAUGAGGAUCACCCAUGUAGGACCGGGCGUGGAUGAG”, for which the “apparent Kd” value was 385 nM in the data set on MS2 coat protein [1] (setting [5]) and 485 nM in the data set with MS2 coat protein [1] (setting [6]).
As for “UUUUACGGCGAUCUGGGUUUACCAGAUCGGCGAGGACCGGUACGGCCGCCACUCGUGUUUCUUUGACAUGAGGAUCACCCAUGUA”, the “apparent Kd” value in the data set with MS2 coat protein [1] (setting [3]) worked out at 26.9 nM; in the data set on MS2 coat protein [1] (setting [4]), 16.2 nM.
With “AGUUACUCGAACAUGGUUGACGAGUGGCAACGAGGACCGGUACGGCCGCCACUCGAAUAAACAUGAGGAUCACCCAUGUACAAAU”, the “apparent Kd” value in the data set on MS2 coat protein [1] (setting [3]) stood at 135 nM; in the data set with MS2 coat protein [1] (setting [4]), 104 nM.
With “AACAUGAGGAUCACCCAUGUGUCCUCGAAACGAGGACCGGUACGGCCGCCACUCGAAAUAAGCUGUUGACGAAAAGUCAGCAGCA”, the “apparent Kd” value amounted to 281 nM with MS2 coat protein [1] (setting [5]) and 501 nM in the data set with MS2 coat protein [1] (setting [6]).
Take “AAUUUAUGGUUCUUGAUGUAGUAUCUAUUUCGAGGACCGGUACGGCCGCCACUCGUAAAUUACAUGAGGAUCACCCAUGUUAGCU”: the “apparent Kd” value was found to be 24.6 nM with MS2 coat protein [1] (setting [5]) and 29.5 nM in the data set on MS2 coat protein [1] (setting [6]).
Take “GCGUGGUCUGCGGCCGCCACUCAAGGAGCUACAUAGCUCCUAGACAUGAGGAUCACCCAUGUCGCGAGGACCGGGUAGAUUCUCC”: the “apparent Kd” value worked out at 96 nM with MS2 coat protein [1] (setting [3]) and 30.8 nM in the data set on MS2 coat protein [1] (setting [4]).
Take “CUUGGCUGUGCGGCCGCCACUGACUCAUCCUGCAUUACAUGAGGAUCACCCAUGUUGCGGCCUCCCAGGACCGGGCAUAGCCUGC”: the “apparent Kd” value was 390 nM in the data set on MS2 coat protein [1] (setting [3]) and 91.3 nM in the data set with MS2 coat protein [1] (setting [4]).
Regarding “GCUAGGUCAUCGGCCGCCACUAUUAGUGGUUCGAACAUGAGGAUCACCCAUGUGCCACAUGCGCAUAGGACCGGGAUGACCUAGC”, the “apparent Kd” value was found to be 12.7 nM in the data set with MS2 coat protein [1] (setting [3]) and 9.42 nM with MS2 coat protein [1] (setting [4]).
Turning to “AGCAUGUUAGCAGAUACCAGACGUUUUAUGAUCCAUGUAACAUGAGGAUCACCCAUGUAAGUCCCUUGGCAGCUGAAAUAAUGCA”, the “apparent Kd” value turned out to be 155 nM in the data set with MS2 coat protein [2] (setting [7]) and 301 nM in the data set with MS2 coat protein [2] (setting [8]).
Regarding “GAGUUCCUGAGAGAUACCAGUGAGGCCACAUGAGGAUCACCCAUGUCCCUCACUCCGGCCCACCCUUGGCAGCUCGAAAGAUAUU”, the results for the “apparent Kd” value in the data set on MS2 coat protein [2] (setting [9]) and in the data set on MS2 coat protein [2] (setting [10]) were 10.9 nM and 68.1 nM, respectively.
In the case of “AAACUGGGUGUAAAAUAAAUAAUCACUGAUACCAGACUAUGAGAUGUCCCUUGGCAGCAGAAACAUGAGGAUCACCCAUGUAAUA”, the results for the “apparent Kd” value in the data set on MS2 coat protein [2] (setting [9]) and with MS2 coat protein [2] (setting [10]) were 17.9 nM and 21.2 nM, respectively.
With “CUACAUUUGUAGAAACCGGUCAACAAUAAUCGAGGACCGGUACGGCCGCCACUCGUAUAAUUUAAUACAUGAGGAUCACCCAUGU”, the “apparent Kd” value with MS2 coat protein [1] (setting [3]) was found to be 14.9 nM; in the data set on MS2 coat protein [1] (setting [4]), 15.4 nM.
Turning to “AGCGAGAUCCGUGAUACCAGCUACAUGAGGAUCACCCAUGUGAGCGCGAAAGUGCUGUGUAGCCCUUGGCAGCACAGUGGAUCUC”, the figures for the “apparent Kd” value with MS2 coat protein [2] (setting [9]) and in the data set with MS2 coat protein [2] (setting [10]) were 10 nM and 43.2 nM, respectively.
On to “AAUAAUCUAGGUGAUACCAGCUCAACAUGAGGAUCACCCAUGUACUCAUGUAGAGUUGAGAGCCCUUGGCAGCACCUAGAUAAUA”, for which the “apparent Kd” value turned out to be 553 nM in the data set with MS2 coat protein [2] (setting [7]) and 74.9 nM in the data set with MS2 coat protein [2] (setting [8]).
